These results are taken from ChEMBL document CHEMBL4376901, “Azo-PROTAC: Novel Light-Controlled Small-Molecule Tool for Protein Knockdown” (J Med Chem, 2020).

Calls of active or inactive are those of the source. The rule behind the calls is not given here.

In data set [1] the target is T1, Protein cereblon/Tyrosine-protein kinase ABL1 (Homo sapiens) (UniProt P00519+Q96SW2). Briefly: Protac activity at CRBN/ABL in human K562 cells assessed as reduction in ABL protein levels incubated for 24 hrs followed by exposure to white light up to 24 hrs by Western blot analysis. In kind it is cell-based. In general terms: A western blot detects proteins with antibodies after separation by electrophoresis.

Data set [2] has as its system K562. Briefly: Cytotoxicity against human K562 cells assessed as inhibition of cell viability incubated for 48 hrs by Cell-titer-Glo luminescent cell viability assay. In kind it is functional, cell-based. The settings on record: K562, 48 h.
The test system of another data set is A549. In words: Cytotoxicity against human A549 cells assessed as inhibition of cell viability incubated for 48 hrs by Cell-titer-Glo luminescent cell viability assay. In kind it is functional, cell-based.
Data set [3] is described as follows: Stability in presence of 20 mM of GSH reduced in DMSO/PBS buffer (1:1) solution incubated for 48 hrs. In kind it is physicochemical.
Data set [4] concerns the target T1, Protein cereblon/Tyrosine-protein kinase ABL1 (Homo sapiens). Briefly: Protac activity at CRBN/ABL in human K562 cells assessed as reduction in ABL protein levels pre-treated with NEDD8-activating enzyme (NAE) inhibitor MLN4924 followed by compound addition at 250 nM incubated for 24 hrs by Western blot analysis. In kind it is cell-based.
The target of data set [5] is T2, Protein cereblon/Tyrosine-protein kinase ABL1/Breakpoint cluster region protein (Homo sapiens) (UniProt P00519+P11274+Q96SW2). Briefly: Protac activity at CRBN/BCR-ABL in human K562 cells assessed as reduction in BCR-ABL protein levels pre-treated with lenalidomide followed by compound addition at 250 nM incubated for 24 hrs by Western blot analysis. In kind it is cell-based.

For data set [6], the target named is T1, Protein cereblon/Tyrosine-protein kinase ABL1 (Homo sapiens). In words: Protac activity at CRBN/ABL in human K562 cells assessed as reduction in ABL protein levels at 250 nM incubated for 32 hrs by Western blot analysis. In kind it is cell-based. The arrangement: scale not given: the % may be the effect or the level left. The gist of the method: (§1)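 Time-course in K562 cells at a fixed 250 nM PROTAC, run separately with the trans and cis forms. Cells were harvested at several time points. BCR-ABL and ABL protein levels were read by Western blot.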

Data set [7] is described as follows: Drug metabolism assessed as photoisomerization to cis-isomer after exposure to UV-C light and measured after 1 hr by UV-visible absorption spectra analysis.
In data set [8] the target is T1, Protein cereblon/Tyrosine-protein kinase ABL1 (Homo sapiens). In words: Protac activity at CRBN/ABL in human K562 cells assessed as reduction in ABL protein levels incubated for 24 hrs by Western blot analysis.
For data set [9], the system named is K562. Briefly: Antiproliferative activity against human K562 cells assessed as inhibition of cell proliferation incubated for 48 hrs by CCK8 assay. In kind it is functional, cell-based. The settings on record: K562, 48 h. In general terms: Tetrazolium assays rely on reduction of a dye to a coloured formazan, in cell work by metabolically active cells.
The target in data set [10] is T2, Protein cereblon/Tyrosine-protein kinase ABL1/Breakpoint cluster region protein (Homo sapiens). Briefly: Protac activity at CRBN/BCR-ABL in human K562 cells assessed as reduction in BCR-ABL protein levels pre-treated with NEDD8-activating enzyme (NAE) inhibitor MLN4924 followed by compound addition at 250 nM incubated for 24 hrs by Western blot analysis. In kind it is cell-based.

Another data set has as its system HCT-116. Briefly: Cytotoxicity against human HCT116 cells assessed as inhibition of cell viability incubated for 48 hrs by Cell-titer-Glo luminescent cell viability assay. In kind it is functional, cell-based.
The target of data set [11] is T2, Protein cereblon/Tyrosine-protein kinase ABL1/Breakpoint cluster region protein (Homo sapiens). In words: Protac activity at CRBN/BCR-ABL in human K562 cells assessed as reduction in BCR-ABL protein levels incubated for 24 hrs followed by exposure to UV-C light every 4 hrs by Western blot analysis. In kind it is cell-based. Summed up:
(§2)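 K562 cells were treated with the trans form for 24 h, then moved to fresh medium and split into two groups. One group was exposed to UV-C light every 4 h and harvested. The control group was harvested without irradiation at 0, 4, 8, 12, 16 and 24 h. Proteins were read by Western blot.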

Data set [12] is described as follows: Drug metabolism assessed as photoisomerization to cis-isomer after exposure to UV-C light and measured up to 120 mins by UV-visible absorption spectra analysis.
Data set [13] deals with T1, Protein cereblon/Tyrosine-protein kinase ABL1 (Homo sapiens). In words: Protac activity at CRBN/ABL in human K562 cells assessed as reduction in ABL protein levels incubated for 24 hrs followed by exposure to UV-C light every 4 hrs by Western blot analysis. In kind it is cell-based. Summed up: as §2
The test system of a further data set is MCF7. Briefly: Cytotoxicity against human MCF7 cells assessed as inhibition of cell viability incubated for 48 hrs by Cell-titer-Glo luminescent cell viability assay. In kind it is functional, cell-based.
The target in data set [14] is T2, Protein cereblon/Tyrosine-protein kinase ABL1/Breakpoint cluster region protein (Homo sapiens). Briefly: Protac activity at CRBN/BCR-ABL in human K562 cells assessed as reduction in BCR-ABL protein levels at 250 nM incubated for 32 hrs by Western blot analysis. The arrangement: scale not given: the % may be the effect or the level left. In kind it is cell-based. Summed up: as §1

Data set [15] concerns the target T1, Protein cereblon/Tyrosine-protein kinase ABL1 (Homo sapiens). In words: Protac activity at CRBN/ABL in human K562 cells assessed as reduction in ABL protein levels at 250 nM incubated for 4 hrs by Western blot analysis. In kind it is cell-based. Summed up:
as §1

For data set [16], the system named is K562. In words: Effect on ABL gene expression in human K562 cells at 50 to 500 nM incubated for 36 hrs by RT-qPCR analysis. In kind it is ADME, cell-based. The settings on record: k562, 36 h, 0.5 µM. In general terms: In qPCR the cycle at which signal appears reflects the starting amount.
Data set [17] can be described thus: Half life for spontaneous thermal relaxation under dark condition at 25 degC. In kind it is physicochemical.
Data set [18] concerns the target T2, Protein cereblon/Tyrosine-protein kinase ABL1/Breakpoint cluster region protein (Homo sapiens). Briefly: Protac activity at CRBN/BCR-ABL in human K562 cells assessed as reduction in BCR-ABL protein levels incubated for 24 hrs by Western blot analysis.
Data set [19] concerns the target T1, Protein cereblon/Tyrosine-protein kinase ABL1 (Homo sapiens). Briefly: Protac activity at CRBN/ABL in human K562 cells assessed as reduction in ABL protein levels pre-treated with ABL inhibitor dasatinib followed by compound addition at 250 nM incubated for 24 hrs by Western blot analysis. In kind it is cell-based.
In data set [20] the target is T2, Protein cereblon/Tyrosine-protein kinase ABL1/Breakpoint cluster region protein (Homo sapiens). In words: Protac activity at CRBN/BCR-ABL in human K562 cells assessed as reduction in BCR-ABL protein levels pre-treated with ABL inhibitor dasatinib followed by compound addition at 250 nM incubated for 24 hrs by Western blot analysis. In kind it is cell-based.
Data set [21] concerns the target T1, Protein cereblon/Tyrosine-protein kinase ABL1 (Homo sapiens). Briefly: Protac activity at CRBN/ABL in human K562 cells assessed as reduction in ABL protein levels at 100 nM incubated for 24 hrs by Western blot analysis.
Data set [22] shares this target. In words: Protac activity at CRBN/ABL in human K562 cells assessed as reduction in ABL protein levels pre-treated with lenalidomide followed by compound addition at 250 nM incubated for 24 hrs by Western blot analysis. In kind it is cell-based.
Data set [23] concerns the target T2, Protein cereblon/Tyrosine-protein kinase ABL1/Breakpoint cluster region protein (Homo sapiens). In words: Protac activity at CRBN/BCR-ABL in human K562 cells assessed as reduction in BCR-ABL protein levels incubated for 24 hrs followed by exposure to white light up to 24 hrs hrs by Western blot analysis. In kind it is cell-based. Summed up:
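Cells were preincubated with the cis form while shielded from light, then moved to fresh medium and exposed to visible light. BCR-ABL was followed over time by Western blot.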

Data set [24] shares this target. Briefly: Protac activity at CRBN/BCR-ABL in human K562 cells assessed as reduction in BCR-ABL protein levels at 250 nM incubated for 4 hrs by Western blot analysis. The settings on record: in the assay text read “10 hrs” for “4 hrs”. In kind it is cell-based. The gist of the method: as §1
The target is the same in data set [25]. Briefly: Protac activity at CRBN/BCR-ABL in human K562 cells assessed as reduction in BCR-ABL protein levels at 100 nM incubated for 24 hrs by Western blot analysis.
Data set [26] in a line: Drug metabolism assessed as photoisomerization to cis-isomer after exposure to white light light up to 240 mins by UV-visible absorption spectra analysis.
For data set [27], the target named is T1, Protein cereblon/Tyrosine-protein kinase ABL1 (Homo sapiens). Briefly: Protac activity at CRBN/ABL in human K562 cells assessed as reduction in ABL protein levels at 250 nM incubated for 10 hrs by Western blot analysis. In kind it is cell-based. The gist of the method: as §1
The target in data set [28] is T2, Protein cereblon/Tyrosine-protein kinase ABL1/Breakpoint cluster region protein (Homo sapiens). In words: Protac activity at CRBN/BCR-ABL in human K562 cells assessed as reduction in BCR-ABL protein levels at 250 nM incubated for 10 hrs by Western blot analysis. In kind it is cell-based. Summed up:
as §1

Data set [29] has as its target T1, Protein cereblon/Tyrosine-protein kinase ABL1 (Homo sapiens). In words: Protac activity at CRBN/ABL in human K562 cells assessed as reduction in ABL protein levels at 500 nM incubated for 24 hrs by Western blot analysis.
Data set [30] deals with T2, Protein cereblon/Tyrosine-protein kinase ABL1/Breakpoint cluster region protein (Homo sapiens). Briefly: Protac activity at CRBN/BCR-ABL in human K562 cells assessed as reduction in BCR-ABL protein levels at 500 nM incubated for 24 hrs by Western blot analysis.
Data set [31] has the same target. In words: Protac activity at CRBN/BCR-ABL in human K562 cells assessed as reduction in BCR-ABL protein levels at 50 to 250 nM incubated for 24 hrs by Western blot analysis. In kind it is cell-based. Summed up: (§3)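 K562 cells were exposed for 24 h to a concentration gradient of the trans or cis form. BCR-ABL and ABL protein levels were assessed by Western blot in a dose-effect design.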

Data set [32] concerns the target T1, Protein cereblon/Tyrosine-protein kinase ABL1 (Homo sapiens). In words: Protac activity at CRBN/ABL in human K562 cells assessed as reduction in ABL protein levels at 50 to 250 nM incubated for 24 hrs by Western blot analysis. In kind it is cell-based. The gist of the method: as §3

T2 sequence (P00519 whole entry, looked up): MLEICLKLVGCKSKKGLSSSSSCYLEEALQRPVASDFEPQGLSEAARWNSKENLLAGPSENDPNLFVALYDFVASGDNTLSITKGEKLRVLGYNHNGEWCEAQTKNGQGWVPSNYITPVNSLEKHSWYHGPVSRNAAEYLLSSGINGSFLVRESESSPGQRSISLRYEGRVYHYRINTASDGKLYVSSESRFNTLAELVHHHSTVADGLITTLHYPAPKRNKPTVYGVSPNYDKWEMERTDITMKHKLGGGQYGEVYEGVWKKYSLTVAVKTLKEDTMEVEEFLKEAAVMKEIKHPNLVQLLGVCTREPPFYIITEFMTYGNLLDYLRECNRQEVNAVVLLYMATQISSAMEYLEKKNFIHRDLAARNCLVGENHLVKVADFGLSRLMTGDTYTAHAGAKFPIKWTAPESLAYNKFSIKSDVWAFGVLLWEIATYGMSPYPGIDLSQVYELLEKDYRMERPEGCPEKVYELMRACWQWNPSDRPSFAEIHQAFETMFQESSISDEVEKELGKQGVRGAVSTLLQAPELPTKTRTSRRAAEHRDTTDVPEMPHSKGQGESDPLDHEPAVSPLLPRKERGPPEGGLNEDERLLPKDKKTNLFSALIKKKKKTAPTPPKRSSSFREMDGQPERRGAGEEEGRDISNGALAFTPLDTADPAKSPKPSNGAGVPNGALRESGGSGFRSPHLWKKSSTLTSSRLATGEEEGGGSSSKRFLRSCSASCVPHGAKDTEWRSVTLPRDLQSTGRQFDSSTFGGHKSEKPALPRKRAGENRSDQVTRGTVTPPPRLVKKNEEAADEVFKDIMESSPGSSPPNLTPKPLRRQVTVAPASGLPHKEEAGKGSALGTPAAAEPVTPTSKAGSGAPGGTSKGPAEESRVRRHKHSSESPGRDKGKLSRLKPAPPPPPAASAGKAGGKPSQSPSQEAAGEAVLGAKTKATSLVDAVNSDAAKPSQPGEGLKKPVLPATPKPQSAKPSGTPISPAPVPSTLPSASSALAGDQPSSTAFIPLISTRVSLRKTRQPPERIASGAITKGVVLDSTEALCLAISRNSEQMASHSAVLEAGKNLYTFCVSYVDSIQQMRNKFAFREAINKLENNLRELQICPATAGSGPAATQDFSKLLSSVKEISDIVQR
T2 sequence (P11274 whole entry, looked up): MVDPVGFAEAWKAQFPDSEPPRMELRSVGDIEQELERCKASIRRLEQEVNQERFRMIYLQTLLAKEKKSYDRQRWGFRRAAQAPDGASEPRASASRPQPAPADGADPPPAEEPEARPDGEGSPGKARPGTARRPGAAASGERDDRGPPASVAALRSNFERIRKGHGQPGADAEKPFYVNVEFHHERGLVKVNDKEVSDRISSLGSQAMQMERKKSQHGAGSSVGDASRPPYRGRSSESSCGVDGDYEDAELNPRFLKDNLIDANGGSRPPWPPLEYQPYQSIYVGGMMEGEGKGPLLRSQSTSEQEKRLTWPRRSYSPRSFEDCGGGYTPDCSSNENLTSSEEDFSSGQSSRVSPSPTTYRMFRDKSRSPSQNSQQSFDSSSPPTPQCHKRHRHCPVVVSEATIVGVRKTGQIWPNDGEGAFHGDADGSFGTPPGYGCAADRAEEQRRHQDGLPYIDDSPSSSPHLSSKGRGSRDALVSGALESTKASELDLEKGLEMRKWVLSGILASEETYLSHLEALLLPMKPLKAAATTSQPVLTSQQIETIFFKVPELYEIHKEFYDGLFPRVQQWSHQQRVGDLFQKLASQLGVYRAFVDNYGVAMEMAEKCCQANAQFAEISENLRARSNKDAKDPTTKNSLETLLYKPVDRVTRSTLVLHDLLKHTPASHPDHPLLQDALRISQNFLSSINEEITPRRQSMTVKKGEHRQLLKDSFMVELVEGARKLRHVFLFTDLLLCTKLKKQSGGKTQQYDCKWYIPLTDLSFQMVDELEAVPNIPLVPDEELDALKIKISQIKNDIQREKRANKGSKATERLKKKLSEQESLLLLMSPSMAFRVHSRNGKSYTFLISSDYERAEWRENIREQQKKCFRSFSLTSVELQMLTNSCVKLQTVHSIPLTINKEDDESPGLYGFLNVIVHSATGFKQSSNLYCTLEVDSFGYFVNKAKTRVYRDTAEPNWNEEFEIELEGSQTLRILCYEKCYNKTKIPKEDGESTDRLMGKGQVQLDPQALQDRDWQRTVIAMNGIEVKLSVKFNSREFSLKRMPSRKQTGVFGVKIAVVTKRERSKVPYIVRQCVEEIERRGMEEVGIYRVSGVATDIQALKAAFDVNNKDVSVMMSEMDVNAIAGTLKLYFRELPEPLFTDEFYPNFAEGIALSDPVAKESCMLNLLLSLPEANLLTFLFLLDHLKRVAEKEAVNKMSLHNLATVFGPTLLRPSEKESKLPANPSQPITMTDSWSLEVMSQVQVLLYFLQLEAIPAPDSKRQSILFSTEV
T2 sequence (Q96SW2 whole entry, looked up): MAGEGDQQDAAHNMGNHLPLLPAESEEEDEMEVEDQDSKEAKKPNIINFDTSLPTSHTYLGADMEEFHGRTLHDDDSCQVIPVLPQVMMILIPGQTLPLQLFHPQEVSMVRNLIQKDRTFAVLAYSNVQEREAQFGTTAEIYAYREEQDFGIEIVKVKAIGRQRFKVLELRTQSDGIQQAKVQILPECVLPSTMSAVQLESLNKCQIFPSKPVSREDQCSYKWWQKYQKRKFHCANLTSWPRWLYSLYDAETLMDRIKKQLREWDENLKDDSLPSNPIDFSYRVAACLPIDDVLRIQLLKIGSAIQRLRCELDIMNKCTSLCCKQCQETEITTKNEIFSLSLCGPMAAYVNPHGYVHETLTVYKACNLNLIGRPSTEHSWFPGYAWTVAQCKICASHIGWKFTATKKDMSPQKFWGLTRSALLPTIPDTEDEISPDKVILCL
T1 sequence (P00519 whole entry, looked up): as the sequence (P00519 whole entry, looked up) above
T1 sequence (Q96SW2 whole entry, looked up): as the sequence (Q96SW2 whole entry, looked up) above

For `Cc1nc(Nc2ncc(C(=O)Nc3c(C)cccc3Cl)s2)cc(N2CCN(CCCCOc3ccc(/N=N/c4ccc(C(=O)Nc5cccc6c5CN(C5CCC(=O)NC5=O)C6=O)cc4)cc3)CC2)n1` (stereo unspecified), the result in data set [1], in data set [15], in data set [21], in data set [23], in [24] and in [25] was Active. For the same compound, the result in data set [27] and in data set [28] was Active. Further, the EC50 in the data set with K562 [2] is 28 nM. The outcome (in the data set with A549; in data set [4]; in data set [5]; in data set [10]; in the data set on HCT-116; in [11]) was inactive. In addition, the result (in data set [13]; with MCF7; in data set [19]; in [20]; in data set [22]) was inactive. In [3], the Stability entry was “Stable”. Also, the Activity in data set [6] was > 90%; in [8], “Dose-dependent effect”; in data set [14], > 90%; in the data set on K562 [16] it was “Non-Toxic”; in [18], “Dose-dependent effect”. For the same compound, the Drug metabolism result in data set [7], in [12] and in [26] was “Metabolite detected” in each case. Also, in the data set on K562 [9], the concentration for half-maximal inhibition (IC50) was determined as 68 nM. Moreover, the t1/2 in data set [17] stood at 10.3 h.

Take `Cc1nc(Nc2ncc(C(=O)Nc3c(C)cccc3Cl)s2)cc(N2CCN(CCOc3ccc(/N=N/c4ccc(C(=O)Nc5cccc6c5CN(C5CCC(=O)NC5=O)C6=O)cc4)cc3)CC2)n1` (stereo unspecified): the result in data set [21] and in data set [25] was Active.

In the case of `Cc1nc(Nc2ncc(C(=O)Nc3c(C)cccc3Cl)s2)cc(N2CCN(CCCCOc3ccc(/N=N\c4ccc(C(=O)Nc5cccc6c5CN(C5CCC(=O)NC5=O)C6=O)cc4)cc3)CC2)n1` (stereo unspecified), the Activity result in data set [1] (TDE = time-dependent effect) and in data set [23] (TDE = time-dependent effect) was “Tde” each time. In addition, the outcome in data set [6], in data set [14], in data set [29] and in data set [30] was inactive.

`Cc1nc(Nc2ncc(C(=O)Nc3c(C)cccc3Cl)s2)cc(N2CCN(CCCCOc3ccc(/N=N/c4ccc(C(=O)Nc5cccc6c5CN(C5CCC(=O)N(C)C5=O)C6=O)cc4)cc3)CC2)n1` (single isomer, unassigned; (-)): the outcome in data set [31] and in [32] was inactive.

The EC50 is the concentration giving half of the maximal effect. By IC50 is commonly meant the concentration needed to halve the response being measured.
